One block for each molecule: values may come before it. Active and inactive are the calls of the source. No cut-off for these calls is given here.
How the values were obtained:
[1] = species on record: Mus musculus; test: post-synaptic DA receptor antagonist activity was evaluated by inhibition of the apomorphine-induced stereotyped behavior in mice. inactive at single given dose; format: functional
How it was run: (§1)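 Overnight-fasted mice (16-20 h), groups of 10, given compound orally 1 h before apomorphine 1.5 mg/kg sc in 0.9% saline. Stereotypy observed for 1 min every 10 min over 40 min, starting 20 min post-apomorphine, scored by a published scale. ED50 with 95% confidence limits by linear regression, µmol/kg po.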

[2] = species on record: Mus musculus; test: post-synaptic DA receptor antagonist activity was evaluated by inhibition of the apomorphine-induced stereotyped behavior in mice. inactive at below given dose; format: functional; how it was run: as §1
[3] = species on record: Mus musculus; test: Inhibition of the GBL-induced increase in DOPA accumulation in mice(DA auto receptor agonist activity); format: functional
[4] = species on record: Rattus norvegicus; test: Inhibition of the APO-induced stereotyped behavior in rats.
[5] = system: Dopamine D2 receptor (Mus musculus); test: post-synaptic dopamine […] antagonist activity evaluated by inhibition of the apomorphine-induced stereotyped behavior in mice.
[6] = molecular target: T1, Alpha-1 adrenergic receptor (Mus musculus) (UniProt P97714+P97717+P97718); test: Inhibition of noradrenaline lethal effects in mice as alpha-1 induced adrenoceptor antagonist activity; format: functional
T1 sequence (P97714 whole entry, looked up): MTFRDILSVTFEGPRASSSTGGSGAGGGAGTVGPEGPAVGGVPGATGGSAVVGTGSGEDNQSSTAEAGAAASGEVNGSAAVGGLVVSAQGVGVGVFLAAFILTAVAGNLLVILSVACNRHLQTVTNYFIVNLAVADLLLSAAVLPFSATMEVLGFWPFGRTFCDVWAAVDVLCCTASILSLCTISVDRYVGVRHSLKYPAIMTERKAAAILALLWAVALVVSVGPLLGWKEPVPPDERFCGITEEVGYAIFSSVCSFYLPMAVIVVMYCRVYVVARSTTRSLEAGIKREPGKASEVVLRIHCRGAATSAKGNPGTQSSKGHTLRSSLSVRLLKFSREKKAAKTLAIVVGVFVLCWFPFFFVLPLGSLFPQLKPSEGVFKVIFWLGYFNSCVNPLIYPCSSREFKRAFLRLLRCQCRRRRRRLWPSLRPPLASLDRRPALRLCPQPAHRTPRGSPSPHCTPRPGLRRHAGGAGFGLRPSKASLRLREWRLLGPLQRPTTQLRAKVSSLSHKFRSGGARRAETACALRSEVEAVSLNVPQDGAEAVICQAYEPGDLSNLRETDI
T1 sequence (P97717 whole entry, looked up): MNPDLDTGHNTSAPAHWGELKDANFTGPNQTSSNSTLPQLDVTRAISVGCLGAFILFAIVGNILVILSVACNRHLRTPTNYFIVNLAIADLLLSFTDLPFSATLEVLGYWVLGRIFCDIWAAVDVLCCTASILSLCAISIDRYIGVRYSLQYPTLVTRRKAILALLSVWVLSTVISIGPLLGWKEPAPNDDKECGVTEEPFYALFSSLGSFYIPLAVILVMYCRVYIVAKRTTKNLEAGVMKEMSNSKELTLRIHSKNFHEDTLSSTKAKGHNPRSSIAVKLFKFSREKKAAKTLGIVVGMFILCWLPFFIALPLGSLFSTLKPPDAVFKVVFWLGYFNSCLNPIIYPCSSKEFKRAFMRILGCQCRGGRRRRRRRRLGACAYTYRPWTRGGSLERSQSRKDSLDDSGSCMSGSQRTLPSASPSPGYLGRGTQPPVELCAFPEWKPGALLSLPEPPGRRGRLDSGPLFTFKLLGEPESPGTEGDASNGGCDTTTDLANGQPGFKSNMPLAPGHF
T1 sequence (P97718 whole entry, looked up): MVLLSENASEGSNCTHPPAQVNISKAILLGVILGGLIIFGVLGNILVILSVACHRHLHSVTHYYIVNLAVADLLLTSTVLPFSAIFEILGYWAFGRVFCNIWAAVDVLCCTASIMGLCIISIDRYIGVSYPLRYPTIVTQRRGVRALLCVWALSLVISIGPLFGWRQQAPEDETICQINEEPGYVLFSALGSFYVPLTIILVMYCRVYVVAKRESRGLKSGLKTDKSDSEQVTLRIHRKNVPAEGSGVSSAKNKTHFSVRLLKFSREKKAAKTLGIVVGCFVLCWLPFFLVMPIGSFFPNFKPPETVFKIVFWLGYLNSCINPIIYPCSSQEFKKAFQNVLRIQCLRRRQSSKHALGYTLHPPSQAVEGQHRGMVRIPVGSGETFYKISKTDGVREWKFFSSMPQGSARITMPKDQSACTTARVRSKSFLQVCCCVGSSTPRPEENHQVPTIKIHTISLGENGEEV

[7] = species on record: Rattus norvegicus; test: Inhibition of the GBL-induced increase in DOPA synthesis in rats.
[8] = ratio between ED50 values of DA receptor antagonist activity and catalepsy.; format: functional
[9] = molecular target: T1, Alpha-1 adrenergic receptor (Mus musculus); test: Inhibition of the lethal effects of noradrenaline in mice (alpha-1 induced adrenoceptor antagonist activity); format: functional
[10] = species on record: Mus musculus; test: Induction of catalepsy in mice; format: functional
[11] = species on record: Mus musculus; test: post-synaptic DA receptor antagonist activity was evaluated by inhibition of the apomorphine-induced stereotyped behavior in mice. 49% inhibition at single given dose; format: functional; how it was run: as §1
[12] = species on record: Mus musculus; test: Inhibition of the GBL-induced increase in DOPA accumulation in mice(DA auto receptor agonist activity); IA = inactive; format: functional, organism-based
[13] = species on record: Rattus norvegicus; test: Inhibition of the APO-induced stereotyped behavior in rats
[14] = species on record: Mus musculus; test: Inhibition of the GBL-induced increase in DOPA synthesis in mice; IA = inactive; format: functional, organism-based
[15] = species on record: Mus musculus; test: Induction of catalepsy in mice.; format: functional
[16] = species on record: Mus musculus; test: post-synaptic DA receptor antagonist activity was evaluated by inhibition of the apomorphine-induced stereotyped behavior in mice. 51% inhibition at single given dose.; format: functional; how it was run: as §1

SMILES: Cc1c(O)cccc1N1CCN(CCCCOc2ccc3c(c2)NC(=O)CC3)CC1
- ED50 ([1]; read-out: ED50): > 8 µmol/kg

SMILES: O=C1CCc2ccc(OCCCCN3CCN(c4ccccc4)CC3)cc2N1
- ED50 [2]: > 28 µmol/kg

SMILES: O=C1CCc2ccc(OCCCCN3CCN(c4ccc(Cl)c(Cl)c4)CC3)cc2N1
- ED50 ([1]; read-out: ED50): > 7 µmol/kg

SMILES: Cc1c(Br)cccc1N1CCN(CCCCOc2ccc3c(c2)NC(=O)CC3)CC1
- ED50 [3]: 1.3 µmol/kg

- ED50 [5]: 41.3 µmol/kg
SMILES: Cc1cccc(N2CCN(CCCOc3ccc4ccc(O)nc4c3)CC2)c1C
- ED50 [4]: 1860 µmol/kg
- ED50 [3]: 3.5 µmol/kg
- ED50 [6]: 151 µmol/kg
- ED50 [7]: 15.1 µmol/kg
- Ratio [8]: > 1.4

- ED50 [5]: 0.24 µmol/kg
SMILES: CCOc1ccccc1N1CCN(CCCCOc2ccc3ccc(O)nc3c2)CC1
- ED50 [3]: > 20 µmol/kg
- ED50 [9]: > 127 µmol/kg

SMILES: O=C1CCc2ccc(OCCCCN3CCN(c4ccc(Cl)cc4)CC3)cc2N1
- ED50 [2]: > 8 µmol/kg

- ED50 [5]: 2.8 µmol/kg
SMILES: Cc1c(Cl)cccc1N1CCN(CCCCOc2ccc3ccc(O)nc3c2)CC1
- ED50 [3]: 20.1 µmol/kg
- ED50 [10]: 12.6 µmol/kg
- ED50 [9]: > 299 µmol/kg
- Ratio [8]: 4.5

SMILES: O=C1CCc2ccc(OCCCCN3CCN(c4ccccc4[N+](=O)[O-])CC3)cc2N1
- ED50 [2]: > 7 µmol/kg

- ED50 [5]: 0.7 µmol/kg
SMILES: Cc1c(N2CCN(CCCCOc3ccc4c(c3)NC(=O)CC4)CC2)cccc1[N+](=O)[O-]
- ED50 [3]: > 23 µmol/kg
- ED50 [6]: > 146 µmol/kg
- ED50 [10]: 5.9 µmol/kg
- Ratio [8]: 8.7

SMILES: Nc1ccccc1N1CCN(CCCCOc2ccc3c(c2)NC(=O)CC3)CC1
- ED50 ([1]; read-out: ED50): > 25 µmol/kg

- ED50 [5]: 4.1 µmol/kg
SMILES: Cc1c(C#N)cccc1N1CCN(CCCCOc2ccc3c(c2)NC(=O)CC3)CC1

SMILES: O=C1CCc2ccc(OCCCCN3CCN(c4cc(Cl)cc(Cl)c4)CC3)cc2N1
- ED50 [3]: > 22 µmol/kg
- ED50 [9]: > 256 µmol/kg

SMILES: O=C1CCc2c(cccc2OCCCCN2CCN(c3cccc(Cl)c3Cl)CC2)N1
- ED50 ([1]; read-out: ED50): > 22 µmol/kg

SMILES: Cc1cccc(N2CCN(CCCCOc3ccc4c(c3)NC(=O)CC4)CC2)c1C
- ED50 [3]: 9.1 µmol/kg
- ED50 [10]: 13.5 µmol/kg
- ED50 [9]: > 314 µmol/kg

SMILES: Cc1c(Cl)cccc1N1CCN(CCCCOc2ccc3c(c2)NC(=O)CC3)CC1
- ED50 [3]: 3.5 µmol/kg
- ED50 [6]: > 299 µmol/kg
- ED50 [10]: 5.6 µmol/kg

SMILES: Cc1ccc(Cl)cc1N1CCN(CCCCOc2ccc3c(c2)NC(=O)CC3)CC1
- ED50 [2]: > 23 µmol/kg

SMILES: Cc1c(F)cccc1N1CCN(CCCCOc2ccc3c(c2)NC(=O)CC3)CC1
- ED50 [11]: 7.2 µmol/kg

- ED50 [12]: inactive
SMILES: O=C(CCCN1CCC(O)(c2ccc(Cl)cc2)CC1)c1ccc(F)cc1 [HALOPERIDOL]
- ED50 [13]: 1.1 µmol/kg
- ED50 [6]: > 341 µmol/kg
- ED50 [10]: 0.9 µmol/kg
- ED50 [14]: inactive

SMILES: O=C1CCc2ccc(OCCCCN3CCN(c4cc(Cl)cc(Cl)c4Cl)CC3)cc2N1
- ED50 [3]: > 21 µmol/kg
- ED50 [6]: > 265 µmol/kg

SMILES: Cc1c(N)cccc1N1CCN(CCCCOc2ccc3c(c2)NC(=O)CC3)CC1
- ED50 [2]: > 25 µmol/kg

- ED50 [5]: 2.1 µmol/kg
SMILES: Cc1c(Br)cccc1N1CCN(CCCCOc2ccc3ccc(O)nc3c2)CC1

SMILES: O=C1CCc2cc(OCCCCN3CCN(c4cccc(Cl)c4Cl)CC3)ccc2N1
- ED50 [2]: > 22 µmol/kg

SMILES: CCOc1ccccc1N1CCN(CCCCOc2ccc3c(c2)NC(=O)CC3)CC1
- ED50 [3]: 0.65 µmol/kg
- ED50 [6]: 7 µmol/kg
- ED50 [10]: 4.4 µmol/kg

SMILES: O=C1CCc2ccc(OCCCCN3CCN(c4cccc(Cl)c4Cl)CC3)cc2N1 [ARIPIPRAZOLE]
- ED50 [1]: > 22 µmol/kg
- ED50 [13]: 11.8 µmol/kg
- ED50 [3]: 5.1 µmol/kg
- ED50 [9]: > 286 µmol/kg
- ED50 [7]: 6.9 µmol/kg

SMILES: O=C1CCc2ccc(OCCCCN3CCN(c4ccc(Cl)cc4Cl)CC3)cc2N1
- ED50 [2]: > 7 µmol/kg

SMILES: Cc1ccc(N2CCN(CCCCOc3ccc4c(c3)NC(=O)CC4)CC2)cc1Cl
- ED50 [2]: > 7 µmol/kg

SMILES: O=C1CCc2ccc(OCCCCN3CCN(c4c(Cl)cccc4Cl)CC3)cc2N1
- ED50 ([1]; read-out: ED50): > 7 µmol/kg

SMILES: Cc1c(Cl)cccc1N1CCN(CCCCCOc2ccc3c(c2)NC(=O)CC3)CC1
- ED50 [2]: > 23 µmol/kg

SMILES: N#Cc1ccccc1N1CCN(CCCCOc2ccc3c(c2)NC(=O)CC3)CC1
- ED50 ([1]; read-out: ED50): > 23 µmol/kg

- ED50 [5]: 26 µmol/kg
SMILES: Cc1cccc(N2CCN(CCCOc3ccc4c(c3)NC(=O)CC4)CC2)c1C

- ED50 [5]: 0.9 µmol/kg
SMILES: Oc1ccc2ccc(OCCCCN3CCN(c4cccc(Cl)c4Cl)CC3)cc2n1
- ED50 [3]: > 22 µmol/kg
- ED50 [9]: > 287 µmol/kg

SMILES: CC(=O)Nc1cccc(N2CCN(CCCCOc3ccc4c(c3)NC(=O)CC4)CC2)c1C
- ED50 [2]: > 25 µmol/kg

SMILES: Cc1cccc(N2CCN(CCCCOc3ccc4c(c3)NC(=O)CC4)CC2)c1Cl
- ED50 [15]: 1.4 µmol/kg
- ED50 [3]: > 23 µmol/kg
- ED50 [9]: > 150 µmol/kg

SMILES: Cc1cc(Br)ccc1N1CCN(CCCCOc2ccc3c(c2)NC(=O)CC3)CC1
- ED50 [16]: 21 µmol/kg

SMILES: Cc1cccc(N2CCN(CCCCOc3ccc4c(c3)NC(=O)CC4)CC2)c1Br
- ED50 [3]: > 21 µmol/kg

- ED50 [5]: 3.4 µmol/kg
SMILES: Cc1cccc(N2CCN(CCCCOc3ccc4ccc(O)nc4c3)CC2)c1C
- ED50 [3]: 3.9 µmol/kg
- ED50 [10]: 10.5 µmol/kg
- ED50 [9]: > 156 µmol/kg
- Ratio [8]: 3.1

- ED50 [12]: inactive
SMILES: CN(C)CCCN1c2ccccc2Sc2ccc(Cl)cc21 [CHLORPROMAZINE]
- ED50 [13]: 28.4 µmol/kg
- ED50 [6]: 19.7 µmol/kg
- ED50 [14]: inactive

Reference: ChEMBL document CHEMBL1131480, “Novel antipsychotic agents with dopamine autoreceptor agonist properties: synthesis and pharmacology of 7-[4-(4-phenyl-1-piperazinyl)butoxy]-3,4-dihydro-2(1H)-quinolinone derivatives” (1998)
